From ChEMBL document CHEMBL1125652, “Kynurenic acid derivatives. Structure-activity relationships for excitatory amino acid antagonism and identification of potent and selective antagonists at the glycine site on the N-methyl-D-aspartate receptor” (J Med Chem, 1991) come the findings set out here.

Experiment [1] has as its target Glutamate NMDA receptor. Description: Inhibition of [3H]glycine binding to glycine site of N-methyl-D-aspartate glutamate receptor in rat cortical membranes. The experiment is classed as cell membranes, Membrane.
The target in experiment [2] is Glutamate NMDA receptor (Rattus norvegicus) (UniProt P35439+Q00959+Q00960+Q00961+Q62645+Q8VHN2+Q9R1M7). Description: Apparent dissociation constant of [3H]glycine from N-methyl-D-aspartate glutamate receptor in rat cortical slice preparation expressed as log values. The essentials: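 Rat cortical slice preparation; test compound antagonism of depolarizations evoked by agonists N-methyl-D-aspartic acid, quisqualic acid or kainic acid, expressed as apparent Kb.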

`CCCCc1ccc2c(O)cc(C(=O)O)nc2c1` gave an IC50 in experiment [1] of more than 100000 nM.
On to `Cc1cc(Br)cc2nc(C(=O)O)cc(O)c12`, for which the IC50 in experiment [1] turned out to be 1100 nM. Moreover, in experiment [2], the -Log 1/Kb was found to be 5.58.
For `Cc1cc(I)cc2nc(C(=O)O)cc(O)c12`, in that order: 1200 nM and 5.05.
The like results for `O=C(O)c1cc(O)c2ccc(Br)cc2n1` were, in that order, 850 nM and 5.1.
With `CCCc1cccc2nc(C(=O)O)cc(O)c12`, the -Log 1/Kb in experiment [2] was 3.4.
As to `O=C(O)c1cc(O)c2ccc(F)cc2n1`, the -Log 1/Kb in experiment [2] was 4.5.
For `O=C(O)c1cc(O)c2c(C(F)(F)F)cc(C(F)(F)F)cc2n1`, the IC50 in experiment [1] is more than 100000 nM.
As to `O=C(O)c1cc(O)c2c(C(F)(F)F)cccc2n1`, the -Log 1/Kb in experiment [2] came to 4.46.
Take `O=C(O)c1cc(O)c2ccc([N+](=O)[O-])cc2n1`: the -Log 1/Kb in experiment [2] was determined as 4.11.
Take `C=Cc1cccc2nc(C(=O)O)cc(O)c12`: the IC50 in experiment [1] was more than 100000 nM.
As for `O=C(O)c1nc2cc(Cl)ccc2[nH]1`, the IC50 in experiment [1] is 5600 nM.
Still for that read-out and setting: the figure for `COc1nc2cc(C)c(C)cc2nc1OC` is more than 100000 nM; for `O=c1[nH]c2ccc(Cl)cc2[nH]c1=O` it is 8400 nM.
In experiment [1], `Cc1cc(Br)c2c(O)cc(C(=O)O)nc2c1` displayed an IC50 of 820 nM. In experiment [2], the -Log 1/Kb was 5.68.
For `COc1ccc2c(O)cc(C(=O)O)nc2c1`, in experiment [1], the 50% inhibitory concentration (IC50) was more than 100000 nM.
On to `CCc1cc(Cl)cc2nc(C(=O)O)cc(O)c12`, for which the 50% inhibitory concentration (IC50) in experiment [1] is 260 nM. Further, in experiment [2], the -Log 1/Kb was 6.
For the molecule `Cc1ccc2c(O)cc(C(=O)O)nc2c1`, the IC50 in experiment [1] turned out to be 1800 nM. In experiment [2], the -Log 1/Kb worked out at 4.47.
As for `O=C(O)c1cc(O)c2c(I)cccc2n1`, the IC50 in experiment [1] amounted to 630 nM. In addition, the -Log 1/Kb in experiment [2] worked out at 5.12.
`CCc1cc(Br)c2c(O)cc(C(=O)O)nc2c1`: the IC50 in experiment [1] is 3200 nM. The -Log 1/Kb in experiment [2] stood at 4.72.
For `CCc1cc(Cl)c2c(O)cc(C(=O)O)nc2c1`, in that order: 4900 nM and 4.42.
For `Cc1cccc2nc(C(=O)O)cc(O)c12`, in that order: 2100 nM and 4.68.
For `C=Cc1ccc2c(O)cc(C(=O)O)nc2c1`, in that order: more than 100000 nM and 3.58.
Consider `O=C(O)c1cc(O)c2c(F)cccc2n1`, for which the -Log 1/Kb in experiment [2] amounted to 4.39.
For the molecule `CCc1cccc2nc(C(=O)O)cc(O)c12`, the half-inhibitory concentration (IC50) in experiment [1] amounted to 4800 nM. Also, the -Log 1/Kb in experiment [2] was 5.26.
The like results for `CCCCc1cccc2nc(C(=O)O)cc(O)c12` were, in that order, more than 100000 nM and 3.31.
As to `O=C(O)c1cc(O)c2ccc(C(F)(F)F)cc2n1`, in experiment [2], the -Log 1/Kb turned out to be 3.52.
On to `CC(C)c1ccc2c(O)cc(C(=O)O)nc2c1`, for which the IC50 in experiment [1] was more than 100000 nM.
The molecule `O=C(O)c1cc(O)c2c(I)cc(Cl)cc2n1` displayed an IC50 in experiment [1] of 32 nM. Also, in experiment [2], the -Log 1/Kb worked out at 6.4.
For `O=C(O)c1cc(O)c2c(Cl)cc(I)cc2n1`, in that order: 650 nM and 5.
As to `CSc1ccc2c(O)cc(C(=O)O)nc2c1`, the -Log 1/Kb in experiment [2] turned out to be 2.67.
Turning to `Cc1cc2[nH]c(=O)c(=O)[nH]c2cc1C`, the IC50 in experiment [1] is 2300 nM.
`O=C(O)c1cc(O)c2c(Br)cc(Br)cc2n1`: the IC50 in experiment [1] was determined as 86 nM. Further, in experiment [2], the -Log 1/Kb amounted to 5.8.
In experiment [1], `O=C(O)c1cc(O)c2c([N+](=O)[O-])cc([N+](=O)[O-])cc2n1` returned an IC50 of more than 100000 nM.
Regarding `Cc1cc(I)c2c(O)cc(C(=O)O)nc2c1`, in experiment [1], the IC50 came to 270 nM. In experiment [2], the -Log 1/Kb was 6.
For the molecule `CCCc1ccc2c(O)cc(C(=O)O)nc2c1`, the IC50 in experiment [1] is more than 100000 nM.
In experiment [1], `CCc1ccc2c(O)cc(C(=O)O)nc2c1` yielded an IC50 of more than 100000 nM. Also, the -Log 1/Kb in experiment [2] was 3.82.
For `CCc1cc(Br)cc2nc(C(=O)O)cc(O)c12`, in that order: 66 nM and 5.75.
The like results for `Cc1cc(C)c2c(O)cc(C(=O)O)nc2c1` were, in that order, 540 nM and 5.16.
In the case of `O=C(O)c1cc(O)c2c(Br)cccc2n1`, the -Log 1/Kb in experiment [2] was determined as 4.7.
For the molecule `Cc1cc2c(cc1C)n(C)c(=O)c(=O)n2C`, the IC50 in experiment [1] is more than 100000 nM.

By IC50 is commonly meant the concentration that gives 50% inhibition. Low readings indicate greater potency, high ones weaker potency.
